The text below walks through data of ChEMBL document CHEMBL2040777, “N-Aryl-N'-(chroman-4-yl)ureas and thioureas display in vitro anticancer activity and selectivity on apoptosis-resistant glioblastoma cells: screening, synthesis of simplified derivatives, and structure-activity relationship analysis” (Eur J Med Chem, 2012).

Assay [1] in a line: Growth inhibition of human Hs683 cells after 72 hrs by MTT assay. In kind it is functional, cell-based. The settings on record: Hs 683, 72 h. The procedure, abridged:
(§1)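 Glioma lines were grown in RPMI with 10% heat-inactivated FCS, 4 mM glutamine, gentamicin and penicillin-streptomycin. Cells were plated for 24 h at 10,000–40,000 cells/mL, then exposed to compound for 72 h. MTT reduction to formazan was read at 570 nm (reference 630 nm). Six replicates were run.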

Assay [2] in a line: Growth inhibition of human U373 cells after 72 hrs by MTT assay. The settings on record: U373 MG. In kind it is functional, cell-based, U-373MG ATCC. A digest of the protocol: as §1
The next assay deals with T98G. The assay can be described thus: Growth inhibition of human T98G cells after 72 hrs by MTT assay. It counts as functional, cell-based. The procedure, abridged: as §1

Structures are written as SMILES.

Consider `CC1(C)CC(NC(=O)NCc2ccccc2)c2cc(Cl)ccc2O1` (configuration not stated), for which the half-maximal inhibitory concentration (IC50) turned out to be 47 µM in assay [1], 66 µM in assay [2] and 15 µM in the assay on T98G.

For the compound `CCNC(=S)NC1CC(C)(C)Oc2ccc(Cl)cc21` (configuration not stated), the results for the IC50 (in assay [1]; in assay [2]; in the assay on T98G) were 72 µM, 96 µM and more than 100 µM, respectively.

With `COc1ccc(NC(=S)NC2CC(C)(C)Oc3ccc(Br)cc32)cc1` (configuration not stated), the IC50 was 29 µM in assay [1], 40 µM in assay [2] and 33 µM in the assay on T98G.

For the compound `O=[N+]([O-])c1ccc(NC(=S)NC2CCOc3ccc(Cl)cc32)cc1` (configuration not stated), the IC50 in assay [1] was determined as 6 µM; in assay [2], 8 µM; in the assay with T98G, 12 µM.

`CCOC(=O)NC1CC(C)(C)Oc2ccc(Cl)cc21` (configuration not stated) gave an IC50 in assay [2] of more than 100 µM.

In the case of `CC(C)NC(=O)NC1CC(C)(C)Oc2ccc(Cl)cc21` (configuration not stated), the values for the IC50 (in assay [1]; in assay [2]; with T98G) were 85 µM, 62 µM and more than 100 µM, respectively.

Take `COc1ccccc1NC(=S)NC1CC(C)(C)Oc2ccc(Br)cc21` (configuration not stated): the IC50 turned out to be 40 µM in assay [1], 22 µM in assay [2] and 42 µM in the assay on T98G.

In assay [2], `CC(C)NC1=NS(=O)(=O)c2cc(F)c(Cl)cc2N1` showed an IC50 of more than 100 µM.

As for `CC1(C)CC(NC(=O)NCc2ccccc2)c2cc(F)ccc2O1` (configuration not stated), the results for the IC50 (in assay [1]; in assay [2]; in the assay on T98G) were 19 µM, 11 µM and 49 µM, respectively.

As for `CC1(C)CC(NC(=O)Nc2ccc(Cl)cc2)c2cc(F)ccc2O1` (configuration not stated), the IC50 amounted to 25 µM in assay [1], 24 µM in assay [2] and 30 µM with T98G.

`CC(=O)NC1CC(C)(C)Oc2ccc(Cl)cc21` (configuration not stated) returned an IC50 in assay [2] of more than 100 µM.

For `CC1(C)CC(NC(=S)Nc2ccccc2)c2cc(Cl)ccc2O1` (configuration not stated), the results for the IC50 (in assay [1]; in assay [2]; in the assay with T98G) were 32 µM, 46 µM and 37 µM, respectively.

Turning to `CC1(C)CC(NC(=O)Nc2ccccc2)c2cc(Cl)ccc2O1` (configuration not stated), the IC50 in assay [1] was 33 µM; in assay [2], 68 µM; with T98G it was 34 µM.

Take `O=[N+]([O-])c1ccc(NC(=S)NCc2cccc(Cl)c2)cc1`: the IC50 in assay [1] was 27 µM; in assay [2] it was 27 µM; in the assay on T98G, 20 µM.

For `O=[N+]([O-])c1cccc(NC(=S)NCc2cccc(Cl)c2)c1`, the IC50 in assay [1] is 41 µM; in assay [2], 32 µM; in the assay on T98G it was 61 µM.

As to `CC1(C)CC(NC(=O)Nc2ccccc2Cl)c2cc(F)ccc2O1` (configuration not stated), the IC50 in assay [1] was 29 µM; in assay [2], 40 µM; in the assay with T98G it was 27 µM.

With `CC(C)NC(=S)NC1CC(C)(C)Oc2ccc(Cl)cc21` (configuration not stated), the IC50 in assay [1] turned out to be 34 µM; in assay [2] it was 57 µM; with T98G it was 91 µM.

As for `COc1ccc(Cl)cc1CNC(=S)Nc1ccc([N+](=O)[O-])cc1`, the IC50 in assay [1] turned out to be 15 µM; in assay [2] it was 22 µM; with T98G, 35 µM.

In assay [2], `CCNC(=O)NC1CC(C)(C)Oc2ccc(Cl)cc21` (configuration not stated) returned an IC50 of more than 100 µM.

`CC1(C)CC(NC(=S)NCc2ccccc2)c2cc(Br)ccc2O1` (configuration not stated): the IC50 in assay [1] amounted to 34 µM; in assay [2] it was 29 µM; in the assay with T98G, 54 µM.

Turning to `CC1(C)CC(NC(=S)NCc2ccccc2)c2cc(Cl)ccc2O1` (configuration not stated), the values for the IC50 (in assay [1]; in assay [2]; in the assay on T98G) were 43 µM, 64 µM and 99 µM, respectively.

On to `O=[N+]([O-])c1cccc(NC(=S)NC2CCOc3ccc(Cl)cc32)c1` (configuration not stated), for which the results for the IC50 (in assay [1]; in assay [2]; in the assay with T98G) were 7 µM, 8 µM and 10 µM, respectively.

Take `COc1cccc(NC(=S)NC2CC(C)(C)Oc3ccc(Br)cc32)c1` (configuration not stated): the IC50 came out at 81 µM in assay [1], 66 µM in assay [2] and 87 µM in the assay with T98G.

`CCC(C)(C)NC1=NS(=O)(=O)c2cc(Cl)ccc2N1`: the IC50 in assay [2] is more than 100 µM.

For the compound `CC1(C)CC(NC(=O)NS(=O)(=O)c2ccccc2)c2cc(Cl)ccc2O1` (configuration not stated), the values for the IC50 (in assay [1]; in assay [2]; in the assay with T98G) were more than 100 µM, 96 µM and more than 100 µM, respectively.

For `COc1ccc(Cl)cc1CNC(=S)Nc1cccc([N+](=O)[O-])c1`, the IC50 in assay [1] turned out to be 23 µM; in assay [2], 32 µM.
